TROY NFkB inh = TROY signaling inhibition; Q293 LMP1-TROYcd NF-kB luciferase reporter, 4 h; inhibition, % at 10 µM; 360,000 tested, 0.98% active; AID 1347056;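 active means compounds whose plate-normalised and pattern-corrected inhibition of the luciferase reporter signal at the single screening dose is 50% or more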
Xi reactivation = reactivates the inactive X chromosome in mouse fibroblasts. 360,000 tested, 0.055% active. XiGFP mouse fibroblasts, % GFP-positive cells imaging, 3 d; cells co-treated with 5-aza-dC sensitizer; scaled so ellipticine positive control = 100%. activation, % at 7.58 µM;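 active means mean normalized replicate activation at least 10% and every replicate at or above 10%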;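 further: 0% = median of on-plate neutral control wells and 100% = ellipticine 6 µM median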
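System: XiGFP fibroblasts, SV40-immortalized. Medium: DMEM plus 5-aza-dC sensitizer. Doses: single point. Timing: 3 d treatment, 15 min room-temperature fixation. Control set: ellipticine 6 µM.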
EWS-Fli inh = blocks EWS/Fli oncoprotein-driven transcription | 350,000 tested, 0.67% active | A673 NR0B1-luciferase reporter, viability-normalised | inhibition, % at 12.6 µM;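 active means mean inhibition of at least 50% after viability correction, with every replicate also passing that limit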;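 further: firefly luciferase signal divided by Alamar Blue viability fluorescence both relative to DMSO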
FN deposit inh = fibronectin deposition inhibition; AH1F fibroblasts, Alexa488-fibronectin deposition fluorescence, overnight; inhibition, % at 12.6 µM; 350,000 tested, 0.086% active;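 active means mean inhibition across replicates of 30% or more, regardless of how many single replicates reach that level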;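 further: positive control wells lacked labelled fibronectin entirely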
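Material: AH1F fibroblast monolayer depositing Alexa488-labelled fibronectin into matrix / Amount: 10000 AH1F cells per well / Signal: fluorescence 485/525 nm / Medium: DMEM, 2% serum / Compound: single dose, pinned / Incubation: 1 h cell adhesion before compound, then overnight fibronectin incubation / Reagent: Alexa488-FN, 24 nM final / Read-out: inhibition of fibronectin deposition signal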
LGR2 inh = blocks bursicon-induced cAMP signaling via Drosophila LGR2; AID 720647; 380,000 tested, 0.35% active; HEK293 LGR2, CRE-luciferase, bursicon-stimulated, 4 h; inhibition, % at 9.99 µM;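 active means drop in luminescence signal, shown as inhibition above about 50% in the replicate tests, limit read from the data, passing the limit was not always enough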;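 further: agonist challenge used bursicon conditioned medium at about half maximal strength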
TWEAK Fn14 block = inhibitors of TWEAK-Fn14 interaction signaling | TWEAK-stimulated Fn14 reporter cells, luciferase luminescence, 8 h | inhibition, % at 10 µM | 360,000 tested, 2% active | AID 1159606; in the data active means inhibition above about 50%
The depositor's hits bear a star. Sampled rows, rich in hits. Any-hit rate of the full collection: about 2.3%.

How did COc1cccc(/C=N/n2c(C3CCCCC3)n[nH]c2=S)c1 do in these assays?
TROY NFkB inh: 31.5; Xi reactivation: 0.0; EWS-Fli inh: -5.2; FN deposit inh: -4.8; LGR2 inh: 1.1; TWEAK Fn14 block: 52.2*

How did C[C@@H]1CN([C@@H](C)CO)C(=O)Cc2cc(NS(=O)(=O)c3ccc(Cl)cc3)ccc2O[C@@H]1CN(C)Cc1ccc(Oc2ccccc2)cc1 do in these assays?
Xi reactivation: -0.5; EWS-Fli inh: -1.2; FN deposit inh: 2.9; LGR2 inh: 5.3

Results for CC1=NNC(=O)/C1=C\c1cn(-c2ccccc2)nc1-c1ccccc1 ?
TROY NFkB inh: 89.7*; Xi reactivation: 2.4; EWS-Fli inh: 82.2*; LGR2 inh: 105.9*; TWEAK Fn14 block: 106.4*

Results for FC(F)Sc1ccc(NC(=S)NCc2ccccc2)cc1 ?
TROY NFkB inh: 37.5; Xi reactivation: 0.3; EWS-Fli inh: -19.2; FN deposit inh: 7.3; LGR2 inh: -17.0; TWEAK Fn14 block: 19.3

Results for O=C(C[C@@H]1CC[C@H]2[C@@H](COC[C@H](O)CN2C(=O)c2ccccc2F)O1)N1CCOCC1 ?
Xi reactivation: 0.0; EWS-Fli inh: -6.3; FN deposit inh: -6.5; LGR2 inh: -1.5

Results for CCOC(=O)c1ccc(N=c2sc(C(=O)OC)cc(=O)n2Cc2ccco2)cc1 ?
TROY NFkB inh: 32.0; Xi reactivation: 0.0; EWS-Fli inh: 8.2; FN deposit inh: 8.5; LGR2 inh: 69.5*; TWEAK Fn14 block: 64.2*

Results for Cc1ccccc1C(=O)N/N=C/c1cccc2ccccc12 ?
TROY NFkB inh: -23.5; Xi reactivation: 0.2; EWS-Fli inh: -82.1; FN deposit inh: -1.4; LGR2 inh: -32.1; TWEAK Fn14 block: -13.6

What do the screens show for `CCC(C)NC(=O)c1cc2cc3ccc(OC)cc3nc2s1` (stereo unspecified)?
TROY NFkB inh: -18.4; FN deposit inh: 5.7; TWEAK Fn14 block: 51.2*

What do the screens show for `COc1cccc(Nc2ncnc3ccc(Br)cc23)c1`?
TROY NFkB inh: 35.1; Xi reactivation: 0.2; EWS-Fli inh: -2.7; FN deposit inh: 7.6; LGR2 inh: 13.4; TWEAK Fn14 block: 62.8*

What do the screens show for `CCc1ccc2c(Cl)c(C(=O)N/N=C/c3c[nH]c4ccccc34)sc2c1`?
TROY NFkB inh: -41.8; TWEAK Fn14 block: -7.3

How did CCc1ccc(-c2csc(NC(=O)c3cccnc3)n2)cc1 do in these assays?
TROY NFkB inh: 20.9; Xi reactivation: 0.0; FN deposit inh: 1.9; LGR2 inh: 26.4; TWEAK Fn14 block: 60.9*

How did Fc1cccc(NC(=S)NCc2ccccn2)c1 do in these assays?
TROY NFkB inh: -48.5; Xi reactivation: 0.2; EWS-Fli inh: -28.2; FN deposit inh: 2.2; LGR2 inh: -37.3; TWEAK Fn14 block: -32.1

Results for Cc1ccc2nc(-c3ccccn3)[nH]c2c1 ?
TROY NFkB inh: 37.3; Xi reactivation: 0.3; EWS-Fli inh: 44.3; FN deposit inh: -5.7; LGR2 inh: 82.1*; TWEAK Fn14 block: 79.8*

What do the screens show for `CN(C)c1ccc(/C=C(/C#N)C(=O)NCc2ccccc2)o1`?
TROY NFkB inh: -37.7; Xi reactivation: 16.9*; FN deposit inh: -3.4; LGR2 inh: -28.4; TWEAK Fn14 block: -21.9

How did O=S(=O)(/C(=C\c1ccc(C(F)(F)F)cc1)c1nc2ccccc2[nH]1)c1ccccc1 do in these assays?
TROY NFkB inh: 53.6*; TWEAK Fn14 block: 99.8*

What do the screens show for `CCN(c1ccccc1)S(=O)(=O)c1ccc(C(=O)Nc2cccc(NC(C)=O)c2)cc1`?
TROY NFkB inh: -4.7; Xi reactivation: 0.0; EWS-Fli inh: 4.0; FN deposit inh: 2.2; LGR2 inh: -1.0; TWEAK Fn14 block: 20.7

Results for COc1cccc(CN2CC3(CN(C)C3)c3c(n(C)c4cc(OC)ccc34)[C@@H]2CO)c1 ?
Xi reactivation: 0.0; EWS-Fli inh: -6.3; FN deposit inh: 1.0; LGR2 inh: -9.8

Results for O=C(Nc1ccccc1Cl)c1ccccc1 ?
TROY NFkB inh: -37.7; Xi reactivation: 0.4; EWS-Fli inh: -39.3; FN deposit inh: -8.1; LGR2 inh: -28.7; TWEAK Fn14 block: -22.8

Results for S=C(Nc1ccc(N2CCOCC2)cc1)Nc1ccc2nc(-c3ccco3)c(-c3ccco3)nc2c1 ?
TROY NFkB inh: 4.0; FN deposit inh: -7.1; TWEAK Fn14 block: 71.6*

Results for COc1ccc(NC(=O)N(C)C[C@H]2OCCCC[C@H](C)Oc3ccc(NC(=O)Nc4c(C)noc4C)cc3C(=O)N([C@H](C)CO)C[C@@H]2C)cc1 ?
Xi reactivation: -1.1; EWS-Fli inh: -0.6; LGR2 inh: 14.6

Results for COc1cccc2c(N/N=C/c3ccccc3)cc(C)nc12 ?
TROY NFkB inh: 1.4; Xi reactivation: 0.2; EWS-Fli inh: 5.6; FN deposit inh: 2.3; LGR2 inh: -61.8; TWEAK Fn14 block: 24.8

How did COc1ccc(NC(=O)c2cc(-c3cc(Cl)ccc3C)n[nH]2)cn1 do in these assays?
TROY NFkB inh: 0.5; Xi reactivation: 0.0; EWS-Fli inh: -24.1; FN deposit inh: -13.4; LGR2 inh: -10.2; TWEAK Fn14 block: -1.9

What do the screens show for `O=C(c1ccc(S(=O)(=O)Cc2cc(F)ccc2F)c([N+](=O)[O-])c1)N1CCCC1`?
TROY NFkB inh: 16.8; Xi reactivation: 0.0; EWS-Fli inh: 20.7; FN deposit inh: -2.0; LGR2 inh: 20.9; TWEAK Fn14 block: 45.6

What do the screens show for `Cc1ccc(S(=O)(=O)Nc2ccc3c(c2)C(=O)N([C@H](C)CO)C[C@@H](C)[C@H](CN(C)Cc2ccc4c(c2)OCO4)OCCCC[C@H](C)O3)cc1`?
Xi reactivation: -0.9; EWS-Fli inh: 23.4; LGR2 inh: 8.7

Results for Cn1nnnc1Sc1ccc([N+](=O)[O-])cc1Cl ?
TROY NFkB inh: 19.5; Xi reactivation: 0.0; EWS-Fli inh: 4.2; LGR2 inh: -8.0; TWEAK Fn14 block: 13.4
